T cruzi repl = blocks replication of Trypanosoma cruzi. T. cruzi beta-gal in NIH3T3, luminescence, 90 h. inhibition, % (test concentration not listed). hit rate 1.4% among 300,000. AID 1885;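 active = mean inhibition across valid replicates above about 55%, limit read from the data; inconclusive = mean below that limit but half or more replicates reach it; inactive = mean below it, under half of replicates reach it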;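 note: signal also drops with host cell toxicity which is not excluded here; 0% = plate median of DMSO wells and 100% = zero luminescence signal; higher percent means less beta-gal luminescence so fewer parasites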
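assay system = mouse NIH/3T3 fibroblasts infected with β-gal-expressing T. cruzi Tulahuen C4 | input = 5,000 NIH/3T3 host cells per well | buffer or medium = DMEM plus 2% FBS | timing = 3 h host attachment, then at least 90 h co-culture | measured by = GalScreen luminescence, 60 min | evaluation = luminescence reflecting intracellular parasite burden, expressed as percent inhibition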
SKKanGAS inh = inhibitors of SKKanGAS S. pyogenes growth in kanamycin (SK-promoter or general growth effect). BacTiter-Glo, 6 h. inhibition, % at 7.5 µM. hit rate 1.3% among 300,000. AID 1662;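 active = mean replicate score, as percent of positive control median, at least 50; inconclusive = mean below 50 but one replicate at or above 50; inactive = mean and every replicate below 50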;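 note: strain carries kanamycin resistance gene driven by streptokinase promoter and grows in 40 µg/ml kanamycin; loss of luminescence reflects streptokinase promoter inhibition or plain growth inhibition; 0% = median of DMSO wells and 100% = positive control at its reference dose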
Beta cell apopt = beta cell apoptosis inhibition. INS-1E cytokine-induced death, ATP luminescence, 48 h; percent of positive-control rescue, neutral wells zero. protection from apoptosis, % (no concentration beside the values). hit rate 0.8% among 300,000;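 active = Every replicate reaches about 75%, or at least half do and their mean reaches it too, limit read from the data; inconclusive = At least half of replicates reach the limit but their mean does not; inactive = Under half of replicates reach the limit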;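 note: 0% = cytokine-treated negative control wells and 100% = positive control rescue; higher means more ATP so stronger rescue from cytokine killing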
PfHsp90 yeast 2 = growth inhibition of yeast expressing Plasmodium Hsp90 | AID 504621 | S. cerevisiae expressing PfHsp90, BacTiter-Glo ATP, 48 h; yeast lacking PDR1 and PDR3 efflux regulators | inhibition, % at 9.4 µM | hit rate 0.32% among 310,000;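 active = every replicate shows inhibition above about 80%, whatever the replicate mean, limit read from the data; inconclusive = mean inhibition reaches the set limit but some replicate falls short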;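 note: 0% = DMSO neutral controls and 100% = 20 µM radicicol positive controls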
HIF activator = HIF pathway transcriptional activation | activation, % at 7.5 µM (by protocol) | hit rate 0.32% among 300,000 | U2OS HRE-luciferase reporter, luminescence; normalized: DMSO 0%, desferrioxamine 100%;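 active = mean activation of at least 10% of the iron chelator positive control signal, with at least half of replicates also reaching 10%; inconclusive = mean and replicate majority disagree about reaching 10%; inactive = mean and most replicates under 10%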
CSC inhib = cancer stem cell inhibition; cancer stem cell-like cells viability, luminescence; inhibition, % at 7.5 µM; hit rate 1.1% among 300,000; AID 2717; in the data active = inhibition above about 75%; inconclusive = no clear call, values can overlap the other calls; tested in HMLE shEcad cells
Numbers without * were called inactive; ? = inconclusive; . = no result given. Sampled rows, rich in hits. Any-hit rate of the full collection: about 3.6%.

SMILES | T cruzi repl | SKKanGAS inh | Beta cell apopt | PfHsp90 yeast 2 | HIF activator | CSC inhib
Cc1ccc(S(=O)(=O)NCc2ccccn2)c(C)c1C | -10 | 2 | . | -8 | 0 | -16
O=C(Nc1cccc(-c2csc(Nc3ccccc3)n2)c1)c1cc([N+](=O)[O-])cc(C(F)(F)F)c1 | 42 | 39 | 8 | -40 | 0 | 58
C#CCOCCOCCOCCNc1nc(N2CCN(C(=O)CCCCCCCCCCNC(=O)[C@H](CCCN=C(N)N)n3cc(C[C@@H](C)CC)nn3)CC2)nc(N2CCN(C(=O)CCCCCCCCCCNC(=O)[C@@H]([C@H](C)CC)n3cc(CCCCCN)nn3)CC2)n1 | . | . | 107* | . | . | 168*
CC(C)CC(=O)Nc1ccc(C(=O)COC(=O)C2=COCCO2)cc1 | -16 | -3 | -6 | . | -6 | -4
O=C(C[n+]1ccccc1)NNc1ccccc1 | 21 | 0 | -3 | 7 | 0 | 114*
CCN(CC)c1ccc(/C=N/Nc2nc3ccccc3[nH]2)c(O)c1 | 59* | 94* | 122* | 18 | 83* | 101*
COc1cccc(C(=O)OC2CCN(C)CC2)c1 | 70* | 12 | -6 | 0 | 0 | -2
CC(=O)N/C(=N/c1nc(C)cc(C)n1)Nc1ccc(C)cc1C | 26 | -8 | 5 | 9 | 0 | 2
COc1ccc(C(C[N+](=O)[O-])c2c(-c3ccccc3)cc3ccccn23)cc1OC (centres undefined) | -9 | 0 | 1 | . | 0 | 10
CC(C)(C)OC(=O)NCCCC[C@H](NC(=O)c1nc[nH]c1C(=O)N[C@@H](CCCCNC(=O)OC(C)(C)C)C(=O)OC(C)(C)C)C(=O)OC(C)(C)C | 43 | 17 | 25 | -2 | 2 | 7
O=C(CSc1nc2ccccc2c(=O)n1-c1ccccc1)N1CCc2ccccc2C1 | 26 | -15 | 100* | -1 | . | 68
O=C(N/N=C\c1ccc2c(c1)OCO2)c1ccc(Cn2cc(Br)c([N+](=O)[O-])n2)o1 | 56* | 6 | 4 | -3 | 0 | 84*
COc1cc([N+](=O)[O-])cc(/C=N/NC(=O)c2cncc(Br)c2)c1O | -7 | 94* | -3 | -66 | . | 3
CCCCc1oc2ccccc2c1C(=O)c1cc(I)c(OCCN(CC)CC)c(I)c1 | 38 | 106* | 4 | -89 | 0 | 89*
CN(C1=NS(=O)(=O)c2ccccc21)c1ccc(OC(=O)c2ccncc2)cc1 | -2 | -8 | -8 | -9 | 0 | -2
Cn1cc(CN2CCC(C(=O)Nc3cccc(-c4cscn4)c3)CC2)cn1 | 7 | 1 | 0 | 5 | 73* | 3
Oc1cccc(/C=C/c2ccc3cccc(O)c3n2)c1 | -22 | 57* | 16 | -35 | 1 | 87*
COc1ccccc1OCCCn1c(C)c(C#N)c2ccccc21 | 25 | 62* | 1 | -10 | 1 | -8
O=C(NCCc1c[nH]c2ccccc12)c1cnccn1 | -7 | -2 | 2 | . | 1 | -2
Cc1cc(N/N=C/c2cccc([N+](=O)[O-])c2)nc(-n2nc(C)cc2C)n1 | -55 | 19 | 59 | 2 | -1 | 29
O=C(NCC(c1ccco1)N1CCCC1)c1cc2cc(Cl)ccc2o1 (centres undefined) | . | . | -14 | 10 | . | -1
O=C(Nc1cccc(-c2cn3cccnc3n2)c1)c1ccco1 | 68* | 1 | 2 | -37 | 0 | -11
CCN1CCN(c2ccc(S(=O)(=O)N3CCOCC3)cc2NC(=O)CCOc2ccccc2)CC1 | 56* | -2 | -5 | 23 | 0 | -4
Cc1ncsc1C(=O)Nc1cccc(C(F)(F)F)c1 | -9 | 4 | 2 | 0 | -3 | -10
Cc1cccc(N=C2NN=C(c3c(C)[nH]c4ccccc34)CS2)c1 | 4 | 98* | 8 | 9 | 0 | 15
SMILES | T cruzi repl | SKKanGAS inh | Beta cell apopt | PfHsp90 yeast 2 | HIF activator | CSC inhib
N#Cc1ccc(-c2cn(-c3ccccc3)c3[n+]2CCCS3)cc1 | 5 | -18 | -3 | 13 | 0 | -21
Cc1c(C(=O)N2CCN(S(=O)(=O)c3ccc(F)cc3)CC2)oc2ccccc12 | 56* | -12 | 3 | -6 | 0 | -13
Cc1cccc(NC(=O)c2ccc(COc3ccc(Cl)cc3Cl)o2)n1 | 14 | 5 | -7 | -11 | 0 | 104*
CCN(CC(=O)Nc1ccccc1C(F)(F)F)C(=O)c1cc(S(=O)(=O)N2CCCCCC2)ccc1OC | 18 | 21 | 2 | . | 1 | -10
CN(C)c1ccc(-c2n(C)c3ccccc3[n+]2C)cc1 | 73* | -11 | . | -5 | 0 | .
Cc1ccc(S(=O)(=O)N2CCC(C(=O)Nc3ccc(S(=O)(=O)N4CCCC4)cc3)CC2)cc1 | 26 | -1 | 2 | -4 | 0 | .
CCOC(=O)C1=C(C)NC(C)=C(C(=O)OCC)C1C(=O)OCC(=O)N(C)C1CCS(=O)(=O)C1 (centres undefined) | 1 | 2 | -2 | . | 13* | 3
CCCCCCCC(=O)NNC(=O)CC(=O)Nc1ccccc1C(=O)O | -22 | -1 | -1 | 23 | -1 | 20
CC1CN(Cc2cc(=O)oc3cc(O)c(Cl)cc23)CC(C)O1 (centres undefined) | -31 | 12 | -8 | 2 | 0 | -16
COc1ccccc1NC(=O)Nc1nc(CC(=O)N2CCN(c3ccccc3OC)CC2)cs1 | 0 | 59* | -1 | . | 0 | .
CN(C)S(=O)(=O)c1cccc(NC(=S)N/N=C/c2cccc(O)c2)c1 | -6 | -4 | -7 | -4 | 0 | -7
CCSc1cc(N2CCCC2)nc(-c2ccccc2)n1 | 21 | ? | 4 | -16 | 0 | 30
CSc1nnc(C)c(/C=C/NOCc2ccc(Cl)cc2)n1 | -4 | -18 | -1 | 4 | 0 | -8
Cc1ccc(C(=O)NNC(=S)NC(=O)COc2ccccc2)cc1 | -7 | 33 | -3 | -4 | . | 6
O=C(COC(=O)c1cc[n+]([O-])cc1)Nc1ccc([N+](=O)[O-])cc1C(F)(F)F | . | . | . | 14 | . | .
CCC(=O)Nc1cccc(NC(=S)NC(=O)c2cccc(C)c2)c1 | -5 | 8 | 1 | -3 | 2 | 0
COc1ccc(CN(C)C2CCN(C)CC2)cc1OC | 5 | 3 | -3 | -5 | -1 | 2
CCc1sc(N(C(=O)Cc2ccccc2)c2ccc(F)cc2)nc1-c1ccccc1 | 2 | 55* | 9 | 8 | 0 | 47
O=C(c1ccco1)N1CCN(C(=O)c2cc(-c3ccncc3)nc3ccc(Br)cc23)CC1 | 56* | 3 | 3 | -3 | 0 | 17
CC(=O)c1cccc(Nc2cc(C)nc3ccc(C)cc23)c1 | 7 | -3 | 10 | 7 | 1 | -2
CN(C)c1ncc(C2=C(Cl)C(=O)C(N3CCCC3)=C(Cl)C2=O)s1 | 20 | 77* | -13 | 9 | 0 | 4
O=C1CN(S(=O)(=O)c2cccc(Cl)c2Cl)CCN1 | . | . | . | 10 | . | .
O=C(Nc1ccc(F)cc1)c1nc2c(nnn2Cc2cccc3ccccc23)c(=O)[nH]1 | 1 | 62* | 5 | -2 | 0 | 17
O=[N+]([O-])c1ccc(CN2CCN(c3ccc(F)cc3)CC2)o1 | 52 | -1 | -3 | -4 | -18 | -10
CC(C)(CO)NC(=O)Nc1ccc(Cl)c(Cl)c1 | 5 | -12 | -1 | 3 | 0 | 13
O=C(O)c1ccc2ccc3ccccc3c2c1 | -11 | -6 | -1 | . | 0 | 11
Cc1ccc(C(C)C)c(OCc2nn(CC(=O)c3ccc(Cl)cc3)c3[n+]2CCCCC3)c1 | 86* | 23 | 136* | . | -1 | ?
